Reference: ChEMBL document CHEMBL1681634, “Acyloxy nitroso compounds as nitroxyl (HNO) donors: kinetics, reactions with thiols, and vasodilation properties” (J Med Chem, 2011)
Counter-ions that a name gives are not always drawn. The source made the active and inactive calls. The rule behind the calls is not given here.

Tests used:
Thoracic aorta [1] = experiment: Inhibition of 1-Nitrosocyclohexyl trifluoroacetate induced- vasodilatory activity in Sprague-Dawley rat thoracic aorta at 0.1 to 1 mM; format: functional, tissue-based
Method in brief: (§1)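 Male Sprague-Dawley rat (200-250 g) thoracic aorta rings, 2-4 mm, in Krebs-Henseleit buffer at 37°C, pH 7.45, 2 g basal tension, 1 hr equilibration, 70 mM KCl viability check. Pretreated with L-NAME (100 μM) and indomethacin (5 μM), then preconstricted with phenylephrine (100 nM). Donors added cumulatively; relaxation is delta tension as percent of maximal PE constriction. Sigmoidal fits by non-linear regression give EC50.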

Thoracic aorta [2] = experiment: Vasodilatory activity in Sprague-Dawley rat thoracic aorta assessed as relaxation of phenylephrine-induced vasoconstriction compound treated 5 mins after 1 uM soluble guanylate cyclase inhibitor ODQ treatment; format: functional, tissue-based; method in brief: as §1
Thoracic aorta [3] = experiment: Potentiation of 1-Nitrosocyclohexyl trifluoroacetate induced- vasodilatory activity in Sprague-Dawley rat thoracic aorta at 1 mM; format: functional, tissue-based; method in brief: as §1
Thoracic aorta [4] = experiment: Inhibition of Angeli's salt induced- vasodilatory activity in Sprague-Dawley rat thoracic aorta at 0.1 to 1 mM; format: functional, tissue-based; method in brief: as §1
Rattus norvegicus [5] = species: Rattus norvegicus; experiment: Vasodilatory activity in rat thoracic aorta assessed as relaxation of phenylephrine-induced vasoconstriction
Thoracic aorta [6] = experiment: Vasodilatory activity in Sprague-Dawley rat thoracic aorta assessed as relaxation of phenylephrine-induced vasoconstriction at 0.01 nM to 1 uM in presence of 21% oxygen; format: functional, tissue-based; method in brief: as §1
Thoracic aorta [7] = experiment: Vasodilatory activity in Sprague-Dawley rat thoracic aorta assessed as relaxation of phenylephrine-induced vasoconstriction compound treated 5 mins after 200 uM NO-scavenger C-PTIO treatment; format: functional, tissue-based; method in brief: as §1
Thoracic aorta [8] = experiment: Potentiation of Angeli's salt induced- vasodilatory activity in Sprague-Dawley rat thoracic aorta at 1 mM; format: functional, tissue-based; method in brief: as §1
Thoracic aorta [9] = experiment: Vasodilatory activity in Sprague-Dawley rat thoracic aorta assessed as relaxation of phenylephrine-induced vasoconstriction at 0.01 nM to 100 uM; format: functional, tissue-based; method in brief: as §1
Rattus norvegicus [10] = species: Rattus norvegicus; experiment: Vasodilatory activity in rat aorta assessed as relaxation of phenylephrine-induced vasoconstriction
Rattus norvegicus [11] = species: Rattus norvegicus; experiment: Ratio of compound EC50 to Angeli's salt EC50 for vasodilatory activity in rat thoracic aorta
Thoracic aorta [12] = experiment: Vasodilatory activity in Sprague-Dawley rat thoracic aorta assessed as relaxation of phenylephrine-induced vasoconstriction at 0.01 nM to 1 uM in presence 100 U/ml SOD at 21% oxygen; format: functional, tissue-based; method in brief: as §1
Rattus norvegicus [13] = species: Rattus norvegicus; experiment: Ratio of compound EC50 to Angeli's salt EC50 for vasodilatory activity in rat aorta
Thoracic aorta [14] = experiment: Vasodilatory activity in Sprague-Dawley rat thoracic aorta assessed as relaxation of phenylephrine-induced vasoconstriction at 0.01 nM to 1 uM in presence of 1% oxygen; format: functional, tissue-based; method in brief: as §1
Thoracic aorta [15] = experiment: Potentiation of MahmaNonoate induced- vasodilatory activity in Sprague-Dawley rat thoracic aorta at 1 mM; format: functional, tissue-based; method in brief: as §1
Thoracic aorta [16] = experiment: Potentiation of 1-Nitrosocyclohexyl acetate induced- vasodilatory activity in Sprague-Dawley rat thoracic aorta at 1 mM; format: functional, tissue-based; method in brief: as §1
Thoracic aorta [17] = experiment: Inhibition of 1-Nitrosocyclohexyl acetate induced- vasodilatory activity in Sprague-Dawley rat thoracic aorta at 0.1 to 1 mM; format: functional, tissue-based; method in brief: as §1

`O=NC1(OC(=O)C(F)(F)F)CCCCC1` [1-NITROSOCYCLOHEXYL TRIFLUOROACETATE] was tested, and the inhibition (Thoracic aorta [1]) was “Active”, the Activity (Thoracic aorta [2]) was “inactive” and the Activity (Thoracic aorta [3]) was “Active”. The inhibition (Thoracic aorta [4]) was “Active”, the EC50 (Rattus norvegicus [5]) was 880 nM and the Activity (Thoracic aorta [6]) was “Active”. For the same molecule, the Activity (Thoracic aorta [7]) was “inactive”, the Activity (Thoracic aorta [8]) was “Active” and the Activity (Thoracic aorta [9]) was “Dose-dependent effect”. The EC50 (Rattus norvegicus [10]) was 880 nM, the “Ratio EC50” value (Rattus norvegicus [11]) was 10 and the Activity (Thoracic aorta [12]) was “Active”. For the same molecule, the “Ratio EC50” value (Rattus norvegicus [13]) was 10 and the Activity (Thoracic aorta [14]) was “Active”.

In the case of `[O-][N+]([O-])=NO` [ANGELI'S SALT], the inhibition (Thoracic aorta [1]) is reported as “Active”, the Activity (Thoracic aorta [2]) is reported as “inactive” and the Activity (Thoracic aorta [3]) is reported as “Active”. The inhibition (Thoracic aorta [4]) was “Active”, the EC50 (Rattus norvegicus [5]) was 82 nM and the Activity (Thoracic aorta [6]) was “Active”. The Activity (Thoracic aorta [7]) was “inactive”, the Activity (Thoracic aorta [8]) was “Active” and the Activity (Thoracic aorta [9]) was “Dose-dependent effect”. For the same molecule, the EC50 (Rattus norvegicus [10]) was 82 nM, the Activity (Thoracic aorta [12]) was “Active” and the Activity (Thoracic aorta [14]) was “inactive”.

With `CC(=O)N[C@@H](CS)C(=O)O` the Activity (Thoracic aorta [3]) was “Active”, the Activity (Thoracic aorta [15]) was “inactive” and the Activity (Thoracic aorta [8]) was “Active”. The Activity (Thoracic aorta [16]) was “inactive”.

With `CC(=O)OC1(N=O)CCCCC1` [1-NITROSOCYCLOHEXYL ACETATE] the Activity (Thoracic aorta [2]) was “inactive”, the EC50 (Rattus norvegicus [5]) was 10000 nM and the Activity (Thoracic aorta [15]) was “inactive”. For the same molecule, the Activity (Thoracic aorta [6]) was “Active”, the Activity (Thoracic aorta [7]) was “inactive” and the Activity (Thoracic aorta [9]) was “Dose-dependent effect”. For the same molecule, the EC50 (Rattus norvegicus [10]) was 10000 nM, the inhibition (Thoracic aorta [17]) was “inactive” and the Activity (Thoracic aorta [16]) was “inactive”. For the same molecule, the Activity (Thoracic aorta [12]) was “Active” and the Activity (Thoracic aorta [14]) was “Active”.

With `CNCCCCCCN(C)N(O)N=O` the Activity (Thoracic aorta [2]) was “inactive”, the Activity (Thoracic aorta [15]) was “inactive” and the Activity (Thoracic aorta [7]) was “inactive”. The Activity (Thoracic aorta [9]) was “Dose-dependent effect” and the Activity (Thoracic aorta [16]) was “inactive”.

`N[C@@H](CCC(=O)N[C@@H](CS)C(=O)NCC(=O)O)C(=O)O` was tested, and the inhibition (Thoracic aorta [1]) was “Active”, the inhibition (Thoracic aorta [4]) was “Active” and the inhibition (Thoracic aorta [17]) was “inactive”.
